Calls of active or inactive are those of the source.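 The calls were made as follows, unless noted: active = viability at or below 30% in both replicate assays; inconclusive = viability at or below 30% in just one of the two assays; inactive = the rest.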

Test [1] can be described thus: Her2 expression decrease, cell viability multiplex – SKBR3 breast tumor cells, AlphaScreen, ATP viability, primary screen (AID 461;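 active = Her2 level under about 52% in both replicate screens, with viability over 70% of control, limit read from the data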;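 as to Her2 level: lower value means less Her2 protein in the cells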;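 as to viability: percent of carrier control wells set as 100% viability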). To be noted: SKBR3 Her2 protein level, 18-24 h, measured here: SKBR3 viability, ATP luminescence, at 10 µM.
Test [2] addresses Receptor tyrosine-protein kinase erbB-2 (Homo sapiens) (UniProt P04626). The test is described as above. To be noted: 18-24 h, at 10 µM, stronger effect = lower value.
Test [3] is described as follows: reduced viability of SK-BR-3 breast cancer cells – cell-based, 24 h, human, pilot screen (AID 572;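 active = viability at or below 10% of carrier control in both of two separate runs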;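 also: compound exposure lasted between 18 and 24 h rather than exactly 24 h; 100% = carrier-treated control wells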). The following applies: SK-BR-3 viability, CellTiter-Glo luminescence, at 10 µM, stronger effect = lower value.
Test [4] in a line: HUVEC growth inhibition – cell-based, human, primary screen (AID 575).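 Also: 100% = median of untreated cell wells with 0.1% DMSO on each plate.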 The following applies: HUVEC proliferation, CellTiter-Glo luminescence, 72 h; at 10 µM; stronger effect = lower value. An outline of the steps:
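Assay system: primary human umbilical vein endothelial cells / Buffer or medium: endothelial basal medium with 2% FBS plus growth supplements / Compound dosing: one dose, 10 µM final, 0.1% DMSO / Timing: 72 h treatment at 37 °C / Signal: CTG luminescence / Benchmarks: 32 DMSO-only cell-control wells (high), 32 MePR drug-control wells (low) per plate / Plate: collagen-coated 384-well format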

Test [5] can be described thus: H69AR cell proliferation blockers – human, duplicate replicates, primary screen (AID 580;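 active = viability at or under a set limit in both replicates, limit being median viability minus 3 SD, cut at about 48% in these data, passing the limit was not always enough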;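 also: 100% = mean luminescence of untreated wells and 0% = no signal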). The following applies: H69AR lung tumor cells viability, ATP luminescence, 72 h; at 10 µM; stronger effect = lower value.
Test [6] can be described thus: MRP1 drug-resistance reversers in H69AR cells – cell-based, doxorubicin co-treatment, pilot screen (AID 601;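 active = viability loss from added drug above about 55%, and viability with drug at most 40%, in both replicates, limit read from the data, passing the limit was not always enough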). The following applies: CellTiter-Glo, 72 h, at 10 µM; for differential viability (reversal): stronger effect = higher value.
Test [7] in a line: yeast transport mutant growth inhibition pilot in 384-well plates, post-Golgi transport modulator project (AID 636; in the data active = inhibition above about 31%). The following applies: absorbance 615 nm, about 18 h, stronger effect = higher value.
The nature of test [8]: growth suppression of yeast trafficking mutant, preliminary HTS, modulators of trafficking downstream of Golgi apparatus project, 1536-format plate, OD 615 nm (AID 637; in the data active = inhibition above about 30%). To be noted: yeast transport mutant growth, absorbance 615 nm, 18 h; stronger effect = higher value.
Setting [9] is: H69AR cells + 2 uM doxorubicin, measured here: viability with 2 uM doxorubicin, stronger effect = lower value.
Where [10] appears, read: H69AR cells, compound alone cytotoxicity.

Receptor tyrosine-protein kinase erbB-2 (Homo sapiens), sequence (P04626 whole entry, looked up): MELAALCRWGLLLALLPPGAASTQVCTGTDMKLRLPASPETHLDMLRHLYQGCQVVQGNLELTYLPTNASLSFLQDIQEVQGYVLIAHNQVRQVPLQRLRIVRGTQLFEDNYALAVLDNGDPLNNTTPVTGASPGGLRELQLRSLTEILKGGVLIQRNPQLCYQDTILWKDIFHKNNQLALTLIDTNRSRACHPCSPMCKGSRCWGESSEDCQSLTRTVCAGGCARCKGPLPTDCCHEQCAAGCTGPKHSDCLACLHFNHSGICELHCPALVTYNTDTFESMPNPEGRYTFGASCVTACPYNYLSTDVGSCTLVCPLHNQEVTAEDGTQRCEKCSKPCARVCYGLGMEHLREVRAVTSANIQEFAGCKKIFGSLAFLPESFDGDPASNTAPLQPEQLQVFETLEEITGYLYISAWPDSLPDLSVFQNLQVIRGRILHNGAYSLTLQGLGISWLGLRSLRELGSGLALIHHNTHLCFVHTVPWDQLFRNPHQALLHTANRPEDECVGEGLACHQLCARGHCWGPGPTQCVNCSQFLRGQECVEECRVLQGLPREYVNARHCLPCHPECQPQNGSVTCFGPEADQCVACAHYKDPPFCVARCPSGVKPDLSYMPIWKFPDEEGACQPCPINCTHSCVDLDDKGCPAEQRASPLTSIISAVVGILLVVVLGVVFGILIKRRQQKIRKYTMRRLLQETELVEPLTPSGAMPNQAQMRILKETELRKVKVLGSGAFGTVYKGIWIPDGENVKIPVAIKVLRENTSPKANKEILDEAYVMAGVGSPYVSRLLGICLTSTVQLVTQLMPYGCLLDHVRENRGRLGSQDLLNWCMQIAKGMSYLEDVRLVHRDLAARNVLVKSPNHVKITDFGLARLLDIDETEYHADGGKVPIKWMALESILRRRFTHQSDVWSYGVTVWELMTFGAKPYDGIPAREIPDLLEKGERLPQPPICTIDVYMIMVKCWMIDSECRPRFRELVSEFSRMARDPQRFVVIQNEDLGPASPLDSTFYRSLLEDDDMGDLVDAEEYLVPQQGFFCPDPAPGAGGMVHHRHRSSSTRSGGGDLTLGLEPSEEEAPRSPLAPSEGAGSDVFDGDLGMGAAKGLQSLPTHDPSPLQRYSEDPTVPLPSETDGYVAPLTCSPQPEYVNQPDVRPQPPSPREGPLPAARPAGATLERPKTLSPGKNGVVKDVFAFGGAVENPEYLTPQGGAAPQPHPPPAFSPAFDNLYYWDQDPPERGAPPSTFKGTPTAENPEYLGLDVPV

With `C=C(C)Cn1c(N2CCN(CC)CC2)nc2c1c(=O)[nH]c(=O)n2C`, the viability is 99.5% in test [1]; 99.5% (inactive) in test [3]; 80% (inactive) in test [4]; 85.7% (inactive) in test [5]; 87.5% in test [6] (setting [9]); 85.7% in test [6] (setting [10]). For the same compound, the Her2 level in test [2] is 99.5% (inactive). The differential viability (reversal) in test [6] (H69AR cells + 2 uM doxorubicin) is -1.74% (inactive). In addition, the inhibition in test [7] is -1.07% (inactive); in test [8] it was 6.39% (inactive).
`COc1ccc(C2(C(=O)N3CCCC3)CCOCC2)cc1OC`: the viability is 88.5% in test [1]; 88.5% (inactive) in test [3]; 82.2% (inactive) in test [4]; 97.2% (inactive) in test [5]; 87.8% in test [6] (setting [9]); 97.2% in test [6] (setting [10]). In addition, the Her2 level in test [2] is 126% (inactive). The differential viability (reversal) in test [6] (H69AR cells + 2 uM doxorubicin) is 9.43% (inactive). For the same compound, the inhibition was 3.21% (inactive) in test [7] and -11% (inactive) in test [8].
As for `Cc1cc2oc(=O)cc(CN3CCN(Cc4ccc5c(c4)OCO5)CC3)c2cc1C`, the viability in test [1] is 96.5%; in test [3], 96.5% (inactive); in test [4], 84.3% (inactive); in test [5], 80.6% (inactive); in test [6] (setting [9]) it was 80%; in test [6] (setting [10]) it was 80.6%. For the same compound, in test [2], the Her2 level is 91.5% (inactive). Moreover, the differential viability (reversal) in test [6] (H69AR cells + 2 uM doxorubicin) is 0.615% (inactive). Also, the inhibition in test [7] was -5.73% (inactive); in test [8], -1.29% (inactive).
Regarding `O=S(=O)(c1ccc(F)c(Cl)c1)N1CCCC1`, the viability in test [1] is 100%; in test [3], 100% (inactive); in test [4], 93.9% (inactive); in test [5], 92.2% (inactive); in test [6] (setting [9]) it was 89.2%; in test [6] (setting [10]), 92.2%. Further, the Her2 level in test [2] was 71% (inactive). Also, the differential viability (reversal) in test [6] (H69AR cells + 2 uM doxorubicin) was 3.06% (inactive). The inhibition is -5.68% (inactive) in test [7] and 0.16% (inactive) in test [8].
As for `CCc1cc2c(CN3CCN(CCO)CC3)cc(=O)oc2cc1O`, the viability is 106% in test [1]; 106% (inactive) in test [3]; 90.4% (inactive) in test [4]; 92.6% (inactive) in test [5]; 91.7% in test [6] (setting [9]); 92.6% in test [6] (setting [10]). For the same compound, the Her2 level in test [2] is 97% (inactive). Moreover, in test [6] (H69AR cells + 2 uM doxorubicin), the differential viability (reversal) is 0.895% (inactive). Moreover, the inhibition is -2.53% (inactive) in test [7] and 1.61% (inactive) in test [8].
With `CS(=O)(=O)NCc1ccc(C(=O)NCc2ccccc2)cc1`, the viability in test [1] is 101%; in test [3] it was 101% (inactive); in test [4], 83.5% (inactive); in test [5], 113% (inactive); in test [6] (setting [9]), 94.4%; in test [6] (setting [10]), 113%. Besides, the Her2 level in test [2] was 97% (inactive). For the same compound, the differential viability (reversal) in test [6] (H69AR cells + 2 uM doxorubicin) was 18.6% (inactive). For the same compound, the inhibition was -4.47% (inactive) in test [7] and 4% (inactive) in test [8].
As to `OCc1nc2ccccc2n1CC(O)Cn1ccc2ccccc21` (stereo not given), the viability in test [1] was 97.5%; in test [3], 97.5% (inactive); in test [4], 69.6% (inactive); in test [5] it was 85.2% (inactive); in test [6] (setting [9]) it was 101%; in test [6] (setting [10]), 85.2%. In test [2], the Her2 level was 116% (inactive). Besides, the differential viability (reversal) in test [6] (H69AR cells + 2 uM doxorubicin) was -15.4% (inactive). Moreover, the inhibition in test [7] is -1.97% (inactive); in test [8], 8.36% (inactive).
Take `CCCCCn1c(CN2CCN(C(=O)OCC)CC2)nc2c1c(=O)[nH]c(=O)n2C`: the viability was 82% in test [1]; 82% (inactive) in test [3]; 88.9% (inactive) in test [4]; 98.5% (inactive) in test [5]; 82.7% in test [6] (setting [9]); 98.5% in test [6] (setting [10]). In test [2], the Her2 level is 94.5% (inactive). Further, the differential viability (reversal) in test [6] (H69AR cells + 2 uM doxorubicin) is 15.8% (inactive). Further, the inhibition in test [7] was -0.67% (inactive); in test [8], 0.16% (inactive).
Consider `COc1ccccc1N1CC(O)=C(c2nc3ccccc3c(=O)[nH]2)C1=N`, for which the viability in test [1] is 116%; in test [3] it was 116% (inactive); in test [4], 102% (inactive); in test [5], 71.7% (inactive); in test [6] (setting [9]), 85.7%; in test [6] (setting [10]), 71.7%. Also, in test [2], the Her2 level is 72% (inactive). In addition, the differential viability (reversal) in test [6] (H69AR cells + 2 uM doxorubicin) was -13.9% (inactive). The values for the inhibition in test [7] and in test [8] were -4.05% (inactive) and 1.59% (inactive), respectively.
With `O=C1C2CC=C(Cl)CC2C(=O)N1c1ncn[nH]1` (stereo not given), the viability was 86.5% in test [1]; 86.5% (inactive) in test [3]; 106% (inactive) in test [4]; 103% (inactive) in test [5]; 101% in test [6] (setting [9]); 103% in test [6] (setting [10]). In addition, the Her2 level in test [2] was 96% (inactive). Further, the differential viability (reversal) in test [6] (H69AR cells + 2 uM doxorubicin) was 2.85% (inactive). The inhibition in test [7] is 0.27% (inactive); in test [8] it was -5.32% (inactive).
`O=C(O)C1CC(=O)N(c2ccc(OCc3ccccc3Cl)cc2)C1` (stereo not given): the viability in test [1] is 83%; in test [3] it was 83% (inactive); in test [4], 95.9% (inactive); in test [5], 90% (inactive); in test [6] (setting [9]), 81.6%; in test [6] (setting [10]), 90%. In addition, the Her2 level in test [2] was 92.5% (inactive). In test [6] (H69AR cells + 2 uM doxorubicin), the differential viability (reversal) was 8.43% (inactive). In addition, the inhibition in test [7] is 0% (inactive); in test [8] it was 17.8% (inactive).
Regarding `CCOc1ccc(CN2C(=O)c3ccccc3C2C(=O)NCc2cccnc2)cc1` (stereo not given), the viability was 96% in test [1]; 96% (inactive) in test [3]; 86.6% (inactive) in test [4]; 98.8% (inactive) in test [5]; 97% in test [6] (setting [9]); 98.8% in test [6] (setting [10]). Besides, the Her2 level in test [2] is 96.5% (inactive). The differential viability (reversal) in test [6] (H69AR cells + 2 uM doxorubicin) is 1.78% (inactive). In addition, the inhibition in test [7] is -0.91% (inactive); in test [8] it was -3.02% (inactive).
For the compound `CCOC(=O)N1CCN(c2c(NCC3CCN(Cc4cccc(C)c4)CC3)c(=O)c2=O)CC1`, the viability was 102% in test [1]; 102% (inactive) in test [3]; 81.7% (inactive) in test [4]; 107% (inactive) in test [5]; 92.2% in test [6] (setting [9]); 107% in test [6] (setting [10]). Besides, in test [2], the Her2 level is 89.5% (inactive). Besides, in test [6] (H69AR cells + 2 uM doxorubicin), the differential viability (reversal) is 15% (inactive). Also, the values for the inhibition in test [7] and in test [8] were -2% (inactive) and 2.95% (inactive), respectively.
As for `COc1ccc(NC(=O)Nc2cc(C)ccc2OC)cc1`, the viability is 101% in test [1]; 101% (inactive) in test [3]; 96.1% (inactive) in test [4]; 93.6% (inactive) in test [5]; 97.7% in test [6] (setting [9]); 93.6% in test [6] (setting [10]). The Her2 level in test [2] is 109% (inactive). In test [6] (H69AR cells + 2 uM doxorubicin), the differential viability (reversal) was -4.12% (inactive). The inhibition in test [7] was 1.18% (inactive); in test [8] it was -3.11% (inactive).
Take `CC(C)(C)C(=O)CCN1C(=O)C2(OCCO2)c2ccccc21`: the viability in test [1] is 104%; in test [3], 104% (inactive); in test [4] it was 83.9% (inactive); in test [5], 103% (inactive); in test [6] (setting [9]), 94.1%; in test [6] (setting [10]), 103%. Also, the Her2 level in test [2] is 106% (inactive). The differential viability (reversal) in test [6] (H69AR cells + 2 uM doxorubicin) is 9.06% (inactive). Further, the inhibition in test [7] is -1.82% (inactive); in test [8] it was -2.3% (inactive).
Regarding `CC1CCCCC1NC(=O)C1CCN(C(=O)NC2CCCCC2)CC1` (stereo not given), the viability in test [1] was 94.5%; in test [3] it was 94.5% (inactive); in test [4] it was 90.8% (inactive); in test [5], 102% (inactive); in test [6] (setting [9]), 95.3%; in test [6] (setting [10]), 102%. Also, the Her2 level in test [2] was 108% (inactive). In addition, in test [6] (H69AR cells + 2 uM doxorubicin), the differential viability (reversal) is 6.41% (inactive). Moreover, the inhibition is -0.78% (inactive) in test [7] and 0.17% (inactive) in test [8].
